Hits are enriched below; roughly 1.3% of the tested compounds scored in any of these assays.
JMJD2C inh = human JMJD2C demethylase inhibition | Q9H3R0 | GST-JMJD2C(1-420) H3K9me3 demethylation, DELFIA europium | inhibition, % at 2.35 µM | hit rate 0.069% among 330,000;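 active means more than half of a compound's replicate wells show inhibition beyond 50%, single wells judged on their own value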;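 further: signal counts dimethyl H3K9 product captured on neutravidin plate; 0% = median of DMSO wells and 100% = 0.3 times that DMSO median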
Furin inhibitor = blocks human furin protease activity; P09958; purified furin, fluorogenic substrate cleavage; inhibition, % at 20 µM or 30 µM; hit rate 0.061% among 220,000; AID 463115; in the data active means inhibition above about 25%
EP2 mod = modulates human prostaglandin E2 receptor EP2 signaling; hit rate 0.83% among 260,000; EP2-expressing cells, cAMP HTRF FRET, PGE2 co-stimulation; AID 940; P43116; induction, % at 25 µM;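 active means compounds whose cAMP rise, as percent of the full-agonist control response, exceeds 60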;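 further: rat C6 glioma line stably carrying human EP2 under a CMV promoter; the protocol text gives 20 µM as final concentration; 100% = response of wells given 1 µM PGE2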
EP2 antag = EP2 receptor (human) inhibition | P43116 | C6 glioma cells expressing human EP2, cAMP TR-FRET; cells stimulated with saturating PGE2 | inhibition, % at 25 µM | hit rate 0.52% among 260,000;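 active means percent inhibition above 40 after rounding to a whole number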;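 further: rat C6 glioma host cells with rolipram phosphodiesterase inhibitor present; the protocol text gives 20 µM as final concentration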
NR2E3 ag-1 = human photoreceptor-specific nuclear receptor agonism | Q9Y5X4 | CHO-S Gal4-NCOR/VP16-NR2E3 two-hybrid, luciferase | inhibition of corepressor binding, % at 3.98 µM | hit rate 0.35% among 360,000;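 active means inhibition above the mean of all tested compounds plus 3 SD, cut at about 70% in these data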;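 further: 0% = DMSO with NR2E3 transfected cells and 100% = cells lacking NR2E3 construct; higher means lower luciferase signal from less NR2E3 corepressor binding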
Target sequence (Q9Y5X4 whole entry, looked up, the tested form may be a part): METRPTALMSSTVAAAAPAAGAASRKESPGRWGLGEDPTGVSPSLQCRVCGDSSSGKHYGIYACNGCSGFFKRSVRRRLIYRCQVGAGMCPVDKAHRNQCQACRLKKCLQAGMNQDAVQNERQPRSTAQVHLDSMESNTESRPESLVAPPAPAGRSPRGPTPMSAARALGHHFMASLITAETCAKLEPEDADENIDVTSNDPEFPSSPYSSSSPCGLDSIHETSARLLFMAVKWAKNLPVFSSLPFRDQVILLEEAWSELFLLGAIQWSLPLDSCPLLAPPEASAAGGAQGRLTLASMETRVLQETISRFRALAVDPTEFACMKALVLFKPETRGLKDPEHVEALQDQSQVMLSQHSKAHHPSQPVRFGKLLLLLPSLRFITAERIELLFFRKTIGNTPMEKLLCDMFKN
NR2E3 ag-2 = NR2E3 (human) agonism; Q9Y5X4; GST-NR2E3/biotin-RetCOR TR-FRET, 1536-well; inhibition of corepressor binding, % at 4.78 µM; hit rate 0.12% among 320,000; AID 2300;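 active means percent inhibition above the cutoff of mean plus 3 SD of all tested compounds, set per screening campaign, cut at about 20% in these data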;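 further: 0% = DMSO wells and 100% = biotin wells as full block of FRET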
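System: GST-tagged NR2E3 plus biotinylated RetCOR corepressor; Buffer or medium: pH 7.5 Tris-based buffer; Probe or stimulus: RetCOR corepressor, biotinylated, 7 nM; Doses: compound at 4.8 µM, single dose; Schedule: 5 h incubation at 4 °C; Technique: time-resolved FRET; Evaluation: percent inhibition of TR-FRET ratio; Replication: one well per compound, singlicate testing.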
EP2 confirm = EP2 receptor cAMP induction, counter-screens negative; calls only at 20 µM (by protocol); shares compounds with EP2 mod; AID 1080; C6 glioma EP2 cells, cAMP HTRF induction; plus low (about EC15) PGE2 agonist; hit rate 47% among 1,300;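 active means cAMP induction above 50% in the main assay while under 30% in all four parallel counter assays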;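 further: rat C6 glioma cells stably expressing human EP2 receptor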
Active calls of the source: *; i = inactive; nt = not tested or not shown; + = active, no number; ! = not active in a repeat.

SMILES | JMJD2C inh | Furin inhibitor | EP2 mod | EP2 antag | NR2E3 ag-1 | NR2E3 ag-2 | EP2 confirm
O=C(c1ccccc1)N1CCN(c2ncnc3c2cnn3-c2ccccc2)CC1 | 5 | -23 | -32 | 13 | -21 | -3 | nt
CCOc1ccc2[nH]c(=O)c(CN(Cc3nnnn3C3CCCCC3)C3CCCC3)cc2c1 | nt | nt | 38 | 15 | nt | nt | nt
Cc1ccc2nc(C3CCN(C(=O)c4ccccc4F)CC3)[nH]c2c1 | nt | nt | -4 | 8 | nt | nt | nt
CCOc1ccc(-n2c(SCC(=O)Nc3ccc(OC)cc3)nc3ccccc3c2=O)cc1 | nt | nt | 0 | 10 | nt | nt | nt
O=C(c1cc2cc(Cl)ccc2oc1=O)N1CCN(c2ccc(Cl)cc2)CC1 | nt | nt | -109 | 10 | nt | nt | nt
Cc1scc(-c2n[nH]c(=S)n2Cc2ccccc2)c1C | 21 | -5 | 51 | 2 | 3 | -2 | i
CCN(CC)c1ccc(/C=C2\C(=O)c3ccc(C(=O)O)cc3C2=O)cc1 | 8 | -33 | 74* | 11 | -22 | 3 | +
Cc1cnc(NC(=O)Cc2cccs2)s1 | 7 | -13 | 8 | 14 | -9 | 1 | nt
CCOC(=O)c1c(NC(=O)CC(C)C)sc(C(C)=O)c1C | -1 | -15 | 52 | 6 | -36 | 5 | i
COC(=O)c1c(-c2ccc(F)cc2)csc1NC(=O)C1CCCO1 (stereo unspecified) | -10 | -23 | 66* | 5 | -45 | 0 | i
C(=N\N(Cc1ccccc1)c1ccccc1)/c1cccnc1 | -13 | -11 | 70* | 11 | 16 | 2 | +
CN(C)C(=O)CN1N=C(c2ccccc2)Cn2c(cc3ccccc32)C1=O | nt | nt | -15 | nt | nt | nt | nt
Cc1ccc(C(=O)OCC(=O)Nc2ccccc2Sc2ccccc2)cc1C | 0 | -2 | 69* | 7 | -13 | -2 | +
CCc1c(-c2n[nH]c(=S)n2Cc2ccccc2)csc1C | 4 | -12 | 51 | 6 | -25 | 0 | i
CCC(C)(C)NC(=O)C(c1cccnc1)N(C(=O)Cn1nnc2ccccc21)c1ccc(Cl)cc1 (stereo unspecified) | nt | nt | 3 | 10 | nt | nt | nt
Cc1cc(=O)[nH]c(SCc2cccc(Br)c2)n1 | -26 | -18 | 11 | 8 | 24 | 2 | nt
O=C(O)c1cc(-c2ccc(-c3ccc(-c4cc(C(=O)O)c5cc(Cl)ccc5n4)cc3)cc2)nc2ccc(Cl)cc12 | nt | nt | -11 | 21 | nt | nt | nt
Cc1cc(C)n2nc(SCc3cccc(S(=O)(=O)N(C)C)c3)nc2n1 | 9 | nt | nt | nt | 13 | 2 | nt
CCn1nnnc1SCC(=O)Nc1nc(-c2ccc(Cl)cc2)cs1 | nt | nt | -55 | 13 | nt | nt | nt
CCOC(=O)CNC(=O)CSc1nnc2c3c(C)c(C)sc3nc(C(C)C)n12 | nt | nt | -16 | 11 | nt | nt | nt
CC(=O)Nc1ccc(C2=NN(c3ccccc3)C(c3cccs3)C2)cc1 (stereo unspecified) | 2 | -23 | 76* | 11 | -4 | 0 | i
CCOc1ccc2[nH]c(=O)c(C(c3nnnn3C3CCCC3)N3CCCCC3)cc2c1 (stereo unspecified) | nt | nt | -1 | 9 | nt | nt | nt
Cc1cc(C)n(-c2nc3ccccc3nc2Nc2ccc3c(c2)OCO3)n1 | 28 | -11 | 52 | 10 | -3 | 3 | nt
COCCn1c(SCC(=O)c2ccc(F)cc2)nc2sc(C)c(C)c2c1=O | nt | nt | -15 | 12 | nt | nt | nt
CCN(CC)c1nc2c(c(=O)[nH]c(=O)n2C)n1CCO | nt | nt | 9 | 9 | nt | nt | nt
SMILES | JMJD2C inh | Furin inhibitor | EP2 mod | EP2 antag | NR2E3 ag-1 | NR2E3 ag-2 | EP2 confirm
O=C(O)c1ccc(C(=O)O)c(C(=O)Nc2ccc3c(c2)Cc2ccccc2-3)c1 | nt | nt | 92* | 61* | nt | nt | +
Cn1c(=O)[nH]c(=O)c2c1nc(N1CCCCCC1)n2Cc1cccc2ccccc12 | 3 | -16 | 66* | -4 | -27 | 0 | i
COc1ccc(C2=NN(C(=O)c3cccs3)C(c3ccccc3O)C2)cc1 (stereo unspecified) | 8 | -26 | 71* | 7 | -15 | 2 | +
CCOC(=O)c1c(NC(=O)c2ccoc2C)sc(C(=O)N(C)C)c1C | -1 | -8 | 54 | 13 | -7 | -1 | i
O=C(/C=C/c1ccco1)Nc1ccc(-c2cc3ccccc3oc2=O)cc1 | nt | nt | 17 | 14 | nt | nt | nt
CCC(C)(C)NC(=O)CN(C(=O)CCC(=O)Nc1ccccn1)c1ccc(C(C)C)cc1 | nt | nt | 2 | 11 | nt | nt | nt
C=CCSc1nc(N(CC)CC)c2sccc2n1 | 11 | -17 | 67* | 14 | -30 | -1 | i
CCOC(=O)C1CCN(C(c2cc3cccc(C)c3[nH]c2=O)c2nnnn2C2CCCC2)CC1 (stereo unspecified) | nt | nt | -31 | 11 | nt | nt | nt
Cc1cccc(C2(O)CCN(C(=O)c3cnc(N4CCOCC4)nc3)CC2)c1 | nt | nt | -14 | 4 | nt | nt | nt
CCOc1ccc(C(O)CN2CCC(O)(c3ccc4c(c3)OCO4)CC2)cc1 (stereo unspecified) | nt | nt | -41 | -1 | nt | nt | nt
C/C(=C\c1ccc(C(=O)O)cc1)c1ccc2c(c1)C(C)(C)CCC2(C)C | 9 | nt | 53 | 18 | -25 | 2 | +
COC(=O)c1c(NC(=O)CSc2nnc(-c3cccnc3)n2Cc2ccco2)sc(C)c1C | 5 | -18 | 55 | 7 | -9 | -1 | i
CCC(c1nnnn1Cc1ccccc1)N(Cc1cc2ccc(OC)cc2[nH]c1=O)C1CCCCC1 (stereo unspecified) | nt | nt | 3 | 2 | nt | nt | nt
CCOP(=O)(OCC)c1nc(-c2ccc(Cl)cc2Cl)oc1N1CCCCC1 | -11 | -23 | 52 | 3 | -2 | 1 | i
CCC(CN1CCOCC1)NC(=O)Cc1sc(C)nc1-c1ccc(F)cc1 (stereo unspecified) | nt | nt | 2 | 4 | nt | nt | nt
O=C(O)c1oc(C(=O)O)c(C(=O)O)c1C(=O)O | nt | nt | 57 | 11 | nt | nt | i
O=C(c1ccccc1)N1CCN(C(=O)c2cccc3ccccc23)CC1 | nt | nt | -21 | 18 | nt | nt | nt
CC(/C=C1\SC(=S)N(C(C(=O)O)C(C)C)C1=O)=C\c1ccccc1 (stereo unspecified) | 11 | -10 | 61* | 10 | -7 | 3 | +
CCn1c(SCC(=O)Nc2ccc(C)c(Cl)c2)nnc1-c1ccncc1 | nt | nt | -33 | 7 | nt | nt | nt
COc1cc(CNS(=O)(=O)c2ccc3c(c2)CC(C)N3C(=O)C2CCC2)cc(OC)c1OC (stereo unspecified) | 4 | nt | nt | nt | 43 | -2 | nt

Source: PubChem BioAssay
